mIAP inh: mouse IAP inhibition; purified mouse IAP, CDP-Star luminescence, 30 min; inhibition, % at 10 µM; actives 0.2% (n = 330,000); AID 2806;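 active = inhibition of at least 40% at 10 µM in the primary screen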;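 also: plate controls were DMSO with enzyme for no effect and no enzyme wells for full effect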
hIAP act: human IAP activation | P09923 | purified human IAP, CDP-Star luminescence, 30 min; stronger effect = higher value; 1 = vehicle-only enzyme, 0 = enzyme-free background | activation factor at 10 µM | actives 0.16% (n = 330,000);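 active = activation factor of the enzyme at least 2-fold when tested at 20 µM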
Target sequence (P09923 whole entry, looked up): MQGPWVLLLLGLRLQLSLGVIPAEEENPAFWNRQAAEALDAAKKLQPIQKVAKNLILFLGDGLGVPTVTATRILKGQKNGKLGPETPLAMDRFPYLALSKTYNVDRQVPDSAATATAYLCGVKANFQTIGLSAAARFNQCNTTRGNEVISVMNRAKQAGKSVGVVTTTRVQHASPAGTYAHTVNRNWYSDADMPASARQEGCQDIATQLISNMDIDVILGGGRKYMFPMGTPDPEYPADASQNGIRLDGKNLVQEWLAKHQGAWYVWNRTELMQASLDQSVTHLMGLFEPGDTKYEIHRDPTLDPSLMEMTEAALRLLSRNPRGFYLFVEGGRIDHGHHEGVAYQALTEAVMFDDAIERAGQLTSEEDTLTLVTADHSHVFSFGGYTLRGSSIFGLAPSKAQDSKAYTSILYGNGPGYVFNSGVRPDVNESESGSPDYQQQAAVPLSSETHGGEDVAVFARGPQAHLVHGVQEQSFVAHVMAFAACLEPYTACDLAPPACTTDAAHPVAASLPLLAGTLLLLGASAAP
bIAP inhibitor: intestinal alkaline phosphatase (bovine) inhibition | purified bovine IAP, CDP-star luminescence, 30 min | inhibition, % at 20 µM | 190,000 tested, under 10 active | AID 1019;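 active = over 50% inhibition of intestinal alkaline phosphatase at 20 µM in the single-dose screen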
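Assay system – bovine IAP enzyme · Quantity – bovine IAP at 1/65,000,000 final dilution · Detection – CDP-star luminescence signal · Times – 30 min reaction at room temperature · Also added – CDP-star substrate at 30 µM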
bIAP act: intestinal alkaline phosphatase (bovine) activation; purified bovine IAP, CDP-star luminescence, 30 min; stronger effect = higher value; fold of DMSO-control signal, blank-subtracted; activation factor at 20 µM; AID 1016; actives 0.17% (n = 200,000);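 active = activation factor of 2 or more at 20 µM, a signal rise over negative controls twice the positive control's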
hIAP block: blocks human intestinal alkaline phosphatase. purified IAP, CDP-Star luminescence, 30 min. inhibition, % at 10 µM. AID 2544. actives 0.12% (n = 330,000). P09923;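 active = inhibition reaching a set limit with compound at 10 µM in the primary screen, cut at about 35% in these data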;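 also: plate controls were DMSO wells with enzyme for no effect and no-enzyme buffer wells for full effect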
mIAP activ: mouse IAP activation | muIAP, CDP-Star luminescence, 30 min; stronger effect = higher value; 1 = vehicle-only enzyme signal, 0 = enzyme-free wells | activation factor at 10 µM | actives 0.24% (n = 330,000) | AID 2805;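 active = activation factor of at least 2 at 20 µM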
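System: mouse IAP enzyme. Reagent: CDP-Star chemiluminescent phosphatase substrate. Benchmarks: DMSO wells, no-enzyme wells. Times: 30 min enzyme-substrate-compound incubation at room temperature. Detection: luminescence from enzymatic CDP-Star hydrolysis. Doses: test compounds delivered from DMSO solution.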
mIAP inh conf: mouse IAP inhibition confirmation. shares compounds with mIAP inh. purified mouse IAP, CDP-Star luminescence, 30 min. inhibition, % at 10 µM. actives 4.7% (n = 11,000);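 active = inhibition of at least 40% at 10 µM in either of the two replicates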;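 also: plate controls were DMSO wells with enzyme for no effect and buffer wells lacking enzyme for full effect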
The depositor's hits bear a star. A selection: hits, their analogues and other compounds. The true share with any hit is near 0.72%.

Screening Cc1nonc1C(=O)N/N=C/c1ccc(O)c(O)c1 returned mIAP inh 42.1*, hIAP act 0.903, bIAP inhibitor 2.2, bIAP act 1, hIAP block 9.7, mIAP activ 0.579 and mIAP inh conf 41.0*.
Cn1cnnc1SCC(=O)Nc1ncc([N+](=O)[O-])s1 was read as mIAP inh 40.9*, hIAP act 1.24, hIAP block -23.9, mIAP activ 0.591 and mIAP inh conf 51.2*.
For O=C(Nc1ccc(Cl)c(C(F)(F)F)c1)NC1CC2CCCC(C1)N2Cc1ccccc1 (configuration not stated) the results were mIAP inh inactive, hIAP act 1.92, bIAP inhibitor -130.3, bIAP act 2.3*, hIAP block -92.0, mIAP activ 8.9* and mIAP inh conf inactive.
Screening Nc1c(C(=O)N/N=C/c2cccnc2)oc2nc(-c3ccco3)cc(-c3ccco3)c12 returned mIAP inh 49.0*, hIAP act 0.889, hIAP block 11.1, mIAP activ 0.51 and mIAP inh conf 41.2*.
For C=C[C@@]1(C)CCC(/C(C)=C/C=C/C(C)(C)O)C[C@@H]1C(=C)C (some centres not stated) the results were mIAP inh -14.3, hIAP act 1.04, hIAP block -3.8 and mIAP activ 1.14.
For CCN(CC)C(=O)Cn1cnc2sc(C(=O)N3CCN(c4ccc(F)cc4)CC3)c(C)c2c1=O the results were mIAP inh 2.1, hIAP act 1.21, bIAP inhibitor -4.1, bIAP act 1, hIAP block -20.8 and mIAP activ 0.979.
For Cc1c(Cl)cccc1NC(=O)CNC(=O)CCS(=O)(=O)c1ccc(F)cc1 the results were mIAP inh -2.8, hIAP act 1.12, hIAP block -11.6 and mIAP activ 1.03.
Screening O=C(N/N=C/c1ccc[nH]1)c1ccc2c(c1)OCO2 returned mIAP inh 50.2*, hIAP act 1.12, bIAP inhibitor 2.5, bIAP act 1, hIAP block -12.3, mIAP activ 0.498 and mIAP inh conf 63.6*.
Screening COc1cc(NC(=O)NC2Cc3ccccc3C2)cc(OC)c1 returned mIAP inh -237.4, hIAP act 1.28, hIAP block -28.4, mIAP activ 3.37* and mIAP inh conf -168.8.
Screening O=C(CCN1C(=O)/C(=C/c2ccco2)SC1=S)Nc1ccc(C(=O)O)c(O)c1 returned mIAP inh 61.5*, hIAP act 1.04, hIAP block -4.3, mIAP activ 0.385 and mIAP inh conf 78.3*.
`O=c1oc2cc(O)ccc2s1` gave mIAP inh 47.6*, hIAP act 1.11, hIAP block -11.1, mIAP activ 0.524 and mIAP inh conf 71.5*.
O=C(Nc1ccccc1Cl)C1CCN(Cc2cnn(-c3ccccc3)c2-n2cccc2)CC1 was read as mIAP inh 7.6, hIAP act 1.01, bIAP inhibitor -43.6, bIAP act 1.4, hIAP block -1.3 and mIAP activ 0.924.
`COc1ccc(C2CC(c3ccccc3C(F)(F)F)=NN2c2ccc(S(N)(=O)=O)cc2)cc1` (configuration not stated) gave mIAP inh -122.6, mIAP activ 2.23* and mIAP inh conf -121.0.
For CCc1ccc(C2C(C#N)=C(N)SC(N)=C2C#N)s1 the results were mIAP inh 22.6, hIAP act 0.991, bIAP inhibitor 8.6, bIAP act 0.9, hIAP block 0.9 and mIAP activ 0.774.
For CC1CCC(NC(=O)COC(=O)C2=NN(c3ccccc3)C(=O)CC2)CC1 (configuration not stated) the results were mIAP inh -0.6, hIAP act 0.898, hIAP block 10.2 and mIAP activ 1.01.
`C[C@@H](NC(=O)/C(C#N)=C/c1ccc(O)c(O)c1)c1ccccc1` gave mIAP inh 23.9, hIAP act 0.683, hIAP block 31.7 and mIAP activ 0.761.
For O=C1Nc2ccc(Br)cc2C12OCCO2 the results were mIAP inh 3.8, hIAP act 1.18, hIAP block -17.9 and mIAP activ 0.962.
Screening CC(=O)c1ccc(NC(=O)C2CC2c2ccccc2)cc1 (configuration not stated) returned mIAP inh -1.4, hIAP act 1.26, hIAP block -25.6 and mIAP activ 1.01.
`Nc1nnc(-c2ccco2)s1` gave mIAP inh 60.3*, hIAP act 0.797, bIAP inhibitor -5.9, bIAP act 1.1, hIAP block 20.3, mIAP activ 0.397 and mIAP inh conf 65.6*.
O=C(Nc1cccc(Cl)c1)Nc1nc(-c2ccccc2)cs1 was read as mIAP inh -183.5, hIAP act 1.13, bIAP act 0.4, hIAP block -12.8, mIAP activ 2.83* and mIAP inh conf -116.0.
`NNC(=O)Nc1cccc(C(F)(F)F)c1` gave mIAP inh -1.2, hIAP act 0.985, bIAP inhibitor -7.8, bIAP act 1.1, hIAP block 1.5 and mIAP activ 1.01.
Screening O=C(COC(=O)COc1ccccc1)Nc1ncc([N+](=O)[O-])s1 returned mIAP inh 62.8*, hIAP act 1.28, hIAP block -28.5, mIAP activ 0.372 and mIAP inh conf 69.3*.
Screening C=CCc1cccc2cc(C(=O)NNC(=O)CC#N)c(=O)oc12 returned mIAP inh 45.2*, hIAP act 1.05, hIAP block -4.6, mIAP activ 0.548 and mIAP inh conf 54.8*.
For Cc1ccc(SCc2nc3ccccc3n2CC(=O)Nc2ccc(Cl)cc2)cc1 the results were mIAP inh -174.6, hIAP act 1.02, bIAP inhibitor -15.2, bIAP act 1.2, hIAP block -2.3, mIAP activ 2.75* and mIAP inh conf -85.5.
`Cc1cc(NS(=O)(=O)c2ccc(Nc3nc(-c4sc(N)nc4C)cs3)cc2)no1` gave mIAP inh 44.1*, hIAP act 0.997, bIAP inhibitor -27.2, bIAP act 1.3, hIAP block 0.3, mIAP activ 0.559 and mIAP inh conf 59.4*.
COc1cc(/C=C2\CCC/C(=C\c3ccc(O)c(OC)c3)C2=O)ccc1O was read as mIAP inh 30.5, hIAP act 0.656, hIAP block 34.4 and mIAP activ 0.695.
